Compounds with a hit are over-represented: about 2.5% of the library has one in this group of screens.
VIM-2 inhibitor = VIM-2 metallo-beta-lactamase inhibitors, primary screen, biochemical, epi-absorbance readout, Pseudomonas aeruginosa enzyme; inhibition, % at 5.6 µM; actives 0.89% (n = 290,000); purified VIM-2, nitrocefin hydrolysis, epi-absorbance fluorescence;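 active means inhibition above the mean of all tested compounds plus 3 SD, cutoff set per screening run, cut at about 7.5% in these data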;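 further: red hydrolysis product quenches plate fluorescence so inhibitors raise well fluorescence; 0% = enzyme with DMSO and 100% = DMSO without enzyme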
dFosB act = activators of delta FosB homodimer, primary screen, biochemical, fluorescence polarization, TAMRA-CDK5 oligo, single point; Protein FosB (Mus musculus), P13346; purified delta FosB; percent of positive-control signal above neutral wells; activation, % at 25 µM; actives 0.99% (n = 340,000);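 active means mean activation above about 17%, with every replicate also reaching it, limit read from the data, passing the limit was not always enough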
IMP-1 inh-1 = IMP-1 metallo-beta-lactamase inhibitors, primary screen, biochemical, epi-absorbance readout, Pseudomonas aeruginosa enzyme | purified IMP-1, nitrocefin hydrolysis, epi-absorbance fluorescence | inhibition, % at 5.6 µM | metallo-beta-lactamase IMP-1 (Pseudomonas aeruginosa) | actives 0.45% (n = 290,000);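 active means inhibition above the mean plus 3 SD of all compounds in the same screening run, cut at about 4.5% in these data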;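 further: 0% = IMP-1 with DMSO and 100% = DMSO wells lacking enzyme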
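System: purified IMP-1; amount: IMP-1 0.2 nM before substrate addition; compound: single dose, 5.6 µM; times: 25 °C, 15 min preincubation, 25 min reaction; signal: Epi-absorbance via hydrolysed-nitrocefin quenching of white-plate fluorescence, 480/530 nm, EDTA stop; benchmarks: DMSO with and without IMP-1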
HTR2A ag = mouse Htr2a agonists via beta-arrestin recruitment, primary screen, cell-based, luminescence; CHO-K1 mHTR2A beta-arrestin complementation; percent of 30 µM serotonin response; activation, % at 7.6 µM; AID 624169, 2012; 5-hydroxytryptamine receptor 2A (Mus musculus), P35363; actives 0.66% (n = 360,000);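 active means activation above a run cutoff, the mean activation of all tested compounds plus 3 SD, cut at about 14% in these data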;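 further: 0% = plate median of compound wells and 100% = 30 µM serotonin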
Target sequence (P35363 whole entry, looked up): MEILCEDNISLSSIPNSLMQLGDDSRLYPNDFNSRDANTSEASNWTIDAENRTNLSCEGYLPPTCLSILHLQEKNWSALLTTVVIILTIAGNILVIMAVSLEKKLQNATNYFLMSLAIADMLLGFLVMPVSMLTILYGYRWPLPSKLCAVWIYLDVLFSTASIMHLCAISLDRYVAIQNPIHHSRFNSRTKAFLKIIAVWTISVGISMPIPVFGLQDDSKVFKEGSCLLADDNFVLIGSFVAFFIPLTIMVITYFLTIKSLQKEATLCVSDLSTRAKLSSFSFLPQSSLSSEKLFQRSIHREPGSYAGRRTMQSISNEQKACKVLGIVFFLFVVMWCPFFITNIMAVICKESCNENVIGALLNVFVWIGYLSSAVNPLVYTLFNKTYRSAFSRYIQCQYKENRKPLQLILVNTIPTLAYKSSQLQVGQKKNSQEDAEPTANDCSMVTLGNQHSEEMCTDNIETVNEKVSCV
IMP-1 inh-2 = IMP-1 metallo-beta-lactamase inhibitors, confirmation, selectivity assay for selective VIM-2 inhibitor project, biochemical, epi-absorbance readout, triplicate; purified IMP-1, nitrocefin hydrolysis, epi-absorbance fluorescence; 1,300 tested, under 10 active; shares compounds with VIM-2 inhibitor; inhibition, % at 5.6 µM; AID 1856, 2009; call rule not given here;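 further: 0% = enzyme with vehicle and 100% = vehicle without enzyme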
VIM-2 FRET ctr = VIM-2 inhibitors in FRET format, confirmation, artefact control for selective VIM-2 inhibitor project, biochemical, epi-absorbance artifact exclusion. shares compounds with VIM-2 inhibitor. purified VIM-2, CCF2 FRET substrate hydrolysis. inhibition, % at 5.6 µM. actives 23% (n = 1,300). AID 1857, 2009;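 active means inhibition above the mean of all tested compounds plus 3 SD, cut at about 19% in these data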;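 further: 0% = VIM-2 plus DMSO and 100% = no enzyme wells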
TEM-1 counter = TEM-1 serine beta-lactamase inhibitors, counter-screen for VIM-2 inhibitor project, biochemical, epi-absorbance, HTS | shares compounds with VIM-2 inhibitor | Purified TEM-1, nitrocefin hydrolysis, epi-absorbance fluorescence | actives 3% (n = 1,300) | inhibition, % at 5.6 µM | AID 1866, 2009;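 active means inhibition above that campaign's mean inhibition plus 3 SD, cut at about 0.46% in these data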;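 further: 0% = TEM-1 with DMSO and 100% = TEM-1 with 100 µM potassium clavulanate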
VIM-2 confirm 2 = VIM-2 metallo-beta-lactamase inhibitors, confirmation, biochemical, epi-absorbance, hits shared with IMP-1 screen. shares compounds with VIM-2 inhibitor. purified VIM-2, nitrocefin hydrolysis. inhibition, % at 5.6 µM. actives 96% (n = 1,300);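 active means inhibition of the VIM-2 beta-lactamase enzyme above about 11% from the earlier first-round screen, limit read from the data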;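 further: 0% = VIM-2 with DMSO and 100% = buffer wells without enzyme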
* hit, by the source's call; x = no result given.

SMILES | VIM-2 inhibitor | dFosB act | IMP-1 inh-1 | HTR2A ag | IMP-1 inh-2 | VIM-2 FRET ctr | TEM-1 counter | VIM-2 confirm 2
COc1ccc(-c2csc(N(C)C(=O)c3ccco3)n2)cc1 | 0 | 0 | -6 | 0 | x | x | x | x
C/C(=N/NS(=O)(=O)c1cccc([N+](=O)[O-])c1)c1ccncc1 | 0 | 0 | -2 | -4 | x | x | x | x
CC(=O)NCCc1csc(-c2ccccc2)n1 | -3 | 2 | 0 | 2 | x | x | x | x
CCNC(=O)C1CCCN(Cc2ccc(C)c3ccccc23)CC1 (stereo not drawn) | x | x | x | 1 | x | x | x | x
O=C(CN1C(=O)S/C(=C\c2ccc(F)cc2)C1=O)NC1C=CS(=O)(=O)C1 (stereo not drawn) | -2 | 13 | 0 | 0 | x | x | x | x
NNC(=S)Nc1cccc(-c2n[nH]c(=S)o2)c1 | 15* | 0 | -2 | 1 | -4 | 18* | -9 | 9.2*
Cc1ccc(S(=O)(=O)N(C)CC(=O)Nc2cccnc2)cc1 | -1 | -1 | 0 | 6 | x | x | x | x
O=P(O)(O)c1ccccc1OCc1ccccc1 | 55* | -5 | -3 | 0 | -3 | 81* | -5 | 68*
CCN1CCN(C(=O)CCn2c(=O)c3cccn3c3cccnc32)CC1 | 17* | -11 | -3 | -2 | -2 | 2 | -4 | 25*
COC(=O)c1c(NC(=O)C(=O)NCCCN2CCOCC2)sc2c1CC(C)(C)OC2 | 13* | -11 | -9 | -3 | -3 | 2 | -4 | 20*
CCN=C1SC(CC(=O)NC2CCCCC2)C(=O)N1CC (stereo not drawn) | -1 | 2 | 0 | -5 | x | x | x | x
Cc1c(Cl)c(-c2n[nH]c(=S)n2Cc2ccco2)nn1C | 1 | 1 | -4 | -3 | x | x | x | x
CSc1nc(C)c2c(n1)N(c1ccc(O)cc1)CC2 | 16* | -5 | -3 | -4 | -2 | 8 | -6 | 27*
CC1(c2nnnn2Cc2ccccc2)CCC(=O)N1CCCn1ccnc1 (stereo not drawn) | x | x | x | 1 | x | x | x | x
Cc1c(OC(C)C(=O)NC2CC(C)(C)NC(C)(C)C2)ccc2c3c(c(=O)oc12)CCC3 (stereo not drawn) | 26* | -7 | 1 | 1 | -2 | -2 | -12 | 37*
COC(=O)c1c(NC(=O)C(=O)NCCCN2CCOCC2)sc2c1CCC2 | 14* | 10 | -2 | 0 | -2 | 1 | -9 | 25*
C/C(=N\S(=O)(=O)c1ccc(C)cc1)NC(=S)Nc1ccc(C)cc1 | 1 | -3 | -1 | -5 | x | x | x | x
Cc1nc(C)c(C(=O)OC(C)C(=O)Nc2ccc(F)cc2)s1 (stereo not drawn) | x | -7 | x | 1 | x | x | x | x
CCCCN1C(=O)/C(=C2\SC(N3CCOCC3)=NC2=O)c2ccccc21 | 5 | -2 | -5 | 3 | x | x | x | x
O=C(/C=C/c1ccncc1)c1cc(Cl)ccc1O | -2 | -13 | -3 | -2 | x | x | x | x
COC(=O)C1(C)CCCC2(C)c3cc(OC)ccc3C(=O)C(Br)C12 (stereo not drawn) | x | x | x | 5 | x | x | x | x
COc1ccc(C(=O)Nc2ccc(N3CCN(C)CC3)cc2)cc1 | 15* | 1 | -6 | 0 | -2 | 2 | -2 | 26*
CC(NC(=O)CN1C(=O)NC2(CCCCCC2)C1=O)c1ccccc1 (stereo not drawn) | x | -3 | x | 7 | x | x | x | x
c1ccc2[nH]c(CSc3ncnc4c3oc3ccccc34)nc2c1 | -1 | -20 | -7 | 12 | x | x | x | x
Cc1cccc(NC(=O)COc2ccc(-c3nn(C)c(=O)c4ccccc34)cc2)c1 | 16* | -14 | -2 | 5 | -3 | 0 | -7 | 18*
SMILES | VIM-2 inhibitor | dFosB act | IMP-1 inh-1 | HTR2A ag | IMP-1 inh-2 | VIM-2 FRET ctr | TEM-1 counter | VIM-2 confirm 2
Cc1ccc(COc2ccsc2-c2n[nH]c(=S)n2C)cc1 | 34* | 4 | -3 | 6 | -3 | 62* | -7 | 41*
c1ccc2c(CC3=NCCN3)cccc2c1 | -1 | -2 | -1 | 8 | x | x | x | x
CC(C)CCNc1nc(-c2ccco2)c2c(c1C#N)CCCC2 | -2 | -11 | 1 | -2 | x | x | x | x
COc1ccc([C@H]2N[C@]3(CCCN(Cc4ccc(C(F)(F)F)cc4)C3=O)[C@H]3C(=O)N(C)C(=O)[C@@H]23)cc1 | x | x | x | 5 | x | x | x | x
COc1ccccc1C(=O)Nc1ccnn1C1CCN(Cc2cnn(C)c2C)CC1 | 57* | 2 | 0 | -6 | -4 | 1 | -6 | 0
CCOc1cc(N2CCOCC2)c(OCC)cc1NC(=O)c1ccc(-n2ccnc2)c([N+](=O)[O-])c1 | 68* | -17 | -4 | -2 | -3 | -7 | -6 | 75*
NNC(=O)Cn1c(-c2nonc2N)nc2ccccc21 | -4 | -10 | -2 | 0 | x | x | x | x
CCN(CC)c1ccc(-c2nn3c(-c4ccccc4OC)nnc3s2)cc1 | 13* | -12 | -4 | -1 | -4 | -9 | -8 | 1
CCc1cc(=O)oc2c(C)c(OC(C)C(=O)NCCCn3ccnc3)ccc12 (stereo not drawn) | 20* | -6 | -1 | -2 | -2 | -7 | -6 | 30*
NCCc1ccn[nH]1 | x | 6 | x | 2 | x | x | x | x
c1csc(Cc2nn3c(-c4n[nH]c5c4CCC5)nnc3s2)c1 | 13* | -16 | 0 | -3 | -2 | 5 | -7 | 22*
CC(C)c1ccc(C(=O)N2CCCCC2c2cc(C(=O)Nc3ccncc3)no2)cc1 (stereo not drawn) | x | x | x | -5 | x | x | x | x
Cn1c(C(=O)NCC2CCCO2)cc2c(=O)n(C)c3ccccc3c21 (stereo not drawn) | 15* | 0 | -1 | 2 | -3 | 0 | -6 | 20*
O=C(CN1C(=O)NC(Cc2ccccc2)C1=O)Nc1ccc(OC(F)F)cc1 (stereo not drawn) | x | 4 | x | 0 | x | x | x | x
CCNC(=O)C1(C)CCCN1C(=O)c1cc(OC)c(OC)c(OC)c1 (stereo not drawn) | x | x | x | 0 | x | x | x | x
